Screens (PubChem BioAssay)
Sampled rows, rich in hits. Any-hit rate of the full collection: about 3.1%.
CHO parental Ca: counter-screen: ATP calcium response change in parental CHO cells | 330,000 compounds, 0.63% hits | parental CHO-K1, ATP-induced calcium, Fluo-8 fluorescence | inhibition, % at 5.6 µM;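 active means inhibition above that plate's mean sample inhibition plus 3 SD, cut at about 26% in these data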
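Test system: parental CHO cells; detection: calcium-sensitive Fluo-8 fluorescence; evaluation: percent inhibition of calcium signal; also added: ATP as calcium-mobilizing challenge; repeats: one well per compound; control set: ATP-challenged DMSO wells low, unchallenged DMSO wells high; compound: single nominal dose of 5.6 µM per compound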
OX1R antag-1: antagonists of human orexin 1 receptor (OX1R). OX1R-expressing cells, FRET antagonist read-out. inhibition, % at 6.6 µM. 330,000 compounds, 1.8% hits. AID 485270; in the data active means inhibition mostly above about 38%, no sharp cut-off; inactive means mostly below about 40%
OX1R antag-2: blocks the human orexin 1 receptor. 330,000 compounds, 0.43% hits. AID 434989. inhibition, % at 5 µM. CHO/OX1R cells, Fluo-8 calcium fluorescence, orexin A. O43613;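 active means inhibition above its plate's threshold, mean inhibition of all tested compounds on the plate plus 3 SD, cut at about 37% in these data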
GPR7 antag: blocks human GPR7 receptor signaling. AID 1861. 290,000 compounds, 1.1% hits. inhibition, % at 4.4 µM. GPR7-expressing cells, fluorescence antagonist assay; in the data active means inhibition above about 16%, passing the limit was not always enough;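 further: cells stimulated with the agonist NPW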
Target sequence (P48145 whole entry, looked up): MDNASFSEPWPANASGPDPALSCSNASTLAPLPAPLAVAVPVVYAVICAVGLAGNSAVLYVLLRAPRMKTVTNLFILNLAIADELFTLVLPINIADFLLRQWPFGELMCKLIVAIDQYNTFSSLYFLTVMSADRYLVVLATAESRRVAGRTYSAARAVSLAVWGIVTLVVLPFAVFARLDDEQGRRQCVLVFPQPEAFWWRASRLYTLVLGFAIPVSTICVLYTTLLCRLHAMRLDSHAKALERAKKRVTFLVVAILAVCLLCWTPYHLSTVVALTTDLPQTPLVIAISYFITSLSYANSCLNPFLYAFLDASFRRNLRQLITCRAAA
GalR3 antagonist: human GalR3 antagonism. O60755. HEK293 GalR3-CNG cAMP membrane potential fluorescence; galR3 body fused to GalR1 C-terminus. inhibition, % at 3 µM. 360,000 compounds, 0.44% hits;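 active means inhibition above the screen-wide average plus 3 SD, cut at about 13% in these data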;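 further: forskolin and galanin both at EC90 stimulate the cells; cAMP rise reported by CNG channel membrane potential dye signal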
Target sequence (O60755 1-299 limits assumed): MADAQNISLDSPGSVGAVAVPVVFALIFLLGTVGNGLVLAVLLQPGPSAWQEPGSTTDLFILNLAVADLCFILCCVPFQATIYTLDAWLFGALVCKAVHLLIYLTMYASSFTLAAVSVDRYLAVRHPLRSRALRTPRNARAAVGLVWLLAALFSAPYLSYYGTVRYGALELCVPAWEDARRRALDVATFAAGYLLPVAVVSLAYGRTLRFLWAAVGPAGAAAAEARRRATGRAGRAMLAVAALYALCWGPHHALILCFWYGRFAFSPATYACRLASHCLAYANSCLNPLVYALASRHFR
OX1R Ca confirm: OX1R (human) antagonism, confirmed; CHO/OX1R cells, orexin A calcium Fluo-8 fluorescence; inhibition, % at 5 µM; shares compounds with OX1R antag-2; 1,100 compounds, 38% hits; AID 492963; in the data active means inhibition above about 29%
CHO Ca counter: counter-screen for OX1R antagonists: effect in parental CHO cells | parental CHO-K1, ATP-induced calcium, Fluo-8 fluorescence | inhibition, % at 5.6 µM | AID 492965 | shares compounds with OX1R antag-2 | 1,100 compounds, 9.3% hits;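 active means inhibition above a per-plate limit, the mean inhibition of that plate's test compounds plus 3 SD, cut at about 25% in these data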
Each line names hits and unclear results; the compound was inactive in the other large screens (follow-up assays come after a bar, where shown).

Nc1nc(N2CCN(c3ccccn3)CC2)nc2ccccc12	none
C=CCN1C(=O)/C(=C\C=C2\N(C)c3ccccc3C2(C)C)SC1=S	none
Cc1ccc(OCCC(=O)OCC(=O)c2ccc3c(c2)NC(=O)CO3)cc1	none (no result: GPR7 antag) | OX1R Ca confirm inactive | CHO Ca counter inactive
CCC(=O)Nc1ccccc1C(=O)OCC(=O)c1ccccc1	none
COc1ccc(C)cc1NC(=O)CSc1nnc(COc2ccccc2)n1Cc1ccco1	none | OX1R Ca confirm inactive | CHO Ca counter inactive
O=[N+]([O-])c1cc([N+](=O)[O-])c2nonc2c1Nc1ccccc1O	none (no result: CHO parental Ca, OX1R antag-1, OX1R antag-2)
COC(=O)N1C[C@H](OC)[C@H]2C[C@@H]1c1ccccc1O2	none (no result: CHO parental Ca, OX1R antag-1, OX1R antag-2, GPR7 antag)
CSc1ncccc1C(=O)NC1CCN(Cc2ccccc2)CC1	none
CCCCN1C(=O)/C(=C/C=C2\Oc3ccccc3N2CC)SC1=S	none (no result: CHO parental Ca, OX1R antag-1, OX1R antag-2)
COc1ccc(N=Nc2nc(-c3ccccc3)c(-c3ccccc3)[nH]2)cc1	none
CC1(C)CC(NC(=O)COc2ccc([N+](=O)[O-])cc2)CC(C)(C)N1	none
CC(=O)N=c1cccc(NC(C)=O)n1O	OX1R antag-2 86 | OX1R Ca confirm inactive | CHO Ca counter inactive
N#CCc1ccc(NC(=O)Nc2cccc(Cl)c2)cc1	none | OX1R Ca confirm inactive | CHO Ca counter 34
Cc1cc(C)c(C)c(OCC(O)CN2CCN(c3ccccn3)CC2)c1 (centres undefined)	none
N#Cc1ccc(-c2cccnc2)nc1SCC(=O)c1ccccc1	OX1R antag-2 53 | OX1R Ca confirm inactive | CHO Ca counter inactive
C=CCn1c(SCC(=O)Nc2sccc2C(N)=O)nc2sc(C)c(C)c2c1=O	none | OX1R Ca confirm inactive | CHO Ca counter inactive
CC1CCC(C(C)C)C(OC(=O)CSc2nc(N)cc(=O)[nH]2)C1 (centres undefined)	none
Cn1c(N)c(S(=O)(=O)N2CCN(c3ccccc3)CC2)c(=O)n(C)c1=O	none
O=S(=O)(NC1CCSc2ccccc21)c1ccc(Cl)nc1 (centres undefined)	OX1R antag-2 52 | OX1R Ca confirm inactive | CHO Ca counter inactive
Cc1cccc(-c2nnc(-c3cccc(NC(=O)Cc4cccs4)c3)o2)c1	OX1R antag-2 65 | OX1R Ca confirm inactive | CHO Ca counter inactive
O=C(Oc1ccc(Cl)c2cccnc12)N1CCCCC1	OX1R antag-2 90 | OX1R Ca confirm inactive | CHO Ca counter inactive
COc1ccc(CNC(=O)[C@H](C)N2C(=O)N3CCc4c([nH]c5ccc(OC)cc45)[C@@]3(C)C2=O)cc1	none
COc1ccc(OC)c(S(=O)(=O)NCc2nc3nc(C)cc(C)n3n2)c1	none
CN(C)S(=O)(=O)c1ccc(Cl)c(NC(=O)CSc2nc3ccccc3c(=O)n2CCCN2CCOCC2)c1	none
Nc1nnc(SCc2nc3scc(-c4ccccc4)c3c(=O)[nH]2)s1	none | OX1R Ca confirm inactive | CHO Ca counter inactive
O=[N+]([O-])c1ccc2c(c1)C(O)n1nc(-c3ccc(Cl)cc3Cl)nc1S2 (centres undefined)	none
CC(=O)NCC(=O)OC(C(=O)c1ccccc1)c1ccc(Cl)cc1 (centres undefined)	none
CC(=O)c1cccc(NC(=O)c2ccc(N(Cc3ccccc3C)S(C)(=O)=O)cc2)c1	none | OX1R Ca confirm inactive | CHO Ca counter inactive
Cc1cccc(OCCCC(=O)Nc2ccc(Cl)c(S(=O)(=O)N3CCOCC3)c2)c1	none (no result: GPR7 antag) | OX1R Ca confirm inactive | CHO Ca counter inactive
CCc1cc(C(=O)NCC2CCCO2)sc1C (centres undefined)	none
CC(=O)Nc1ccc(/C(C)=N/Nc2nc(N3CCOCC3)nc(N3CCOCC3)n2)cc1	none
CC(C)C[C@@H](CNCC(=O)[C@H](CC(=O)O)NC(=O)c1[nH]cnc1C(=O)N[C@H](CN)CC(C)C)NC(=O)c1nc[nH]c1C(=O)N[C@@H](C)C(=O)O	none (no result: CHO parental Ca, OX1R antag-1, OX1R antag-2, GPR7 antag)
Cc1nc2c(-c3ccc(Cl)cc3)cnn2c2c1CCC2	OX1R antag-2 40 | OX1R Ca confirm 34 | CHO Ca counter inactive
O=C(c1ccc2ccccc2c1)C1CCCN(S(=O)(=O)c2cccnc2)C1 (centres undefined)	none | OX1R Ca confirm inactive | CHO Ca counter inactive
COc1ccccc1N1C(=O)c2ccccc2NC1c1ccc(O)cc1 (centres undefined)	none
Cc1ccc(NC(=O)CN2CC(C)SC2=NC2CCCCC2)cc1 (centres undefined)	none
COc1ccc(C(=O)Nc2ccccc2N2CCN(C(=O)C(C)C)CC2)cc1Cl	none
C/C(=N\NC(=O)c1ccncc1)c1cc2ccccc2oc1=O	none
COc1ccc(-c2nc(/C=C3\C(C)=Nc4ccccc43)c(O)o2)cc1	none | OX1R Ca confirm inactive | CHO Ca counter inactive
CCC1Nc2ccccc2-c2nnc(SC)nc2O1 (centres undefined)	none
Cc1ccc(NC(=O)C2=C(c3ccccc3)S(=O)(=O)CCS2(=O)=O)cc1	GPR7 antag 34 | OX1R Ca confirm 43 | CHO Ca counter inactive
N#CCC(=O)N/N=C/c1cc([N+](=O)[O-])ccc1N1CCCC1	none
CC(C)CNC(=S)NC(=O)c1csc([N+](=O)[O-])c1	none
Cc1cc(OCc2cc(C(=O)N3CCN(C)C(=O)[C@@H]3C)no2)cc(C)c1Cl	OX1R antag-2 43 | OX1R Ca confirm inactive | CHO Ca counter 28
COC(=O)Cn1c2nc3ccccc3nc2c2cccc(C)c21	none (no result: CHO parental Ca, OX1R antag-1, OX1R antag-2)
Cc1c(C)n(C)c2ccc(C(=O)NCCCN3CCCC3)cc12	none
O=C1NC(=S)SC1=Cc1ccccn1	none (no result: CHO parental Ca, OX1R antag-1, OX1R antag-2, GPR7 antag)
CCCCCCNC(=O)CC(c1ccccc1)c1cc(Br)ccc1O (centres undefined)	none | OX1R Ca confirm inactive | CHO Ca counter inactive
CCc1ccc(NC(=O)[C@@H](NC(=O)[C@@H]2Cc3ccccc3CN2)C(C)CC)cc1 (some centres undefined)	OX1R antag-2 77 | OX1R Ca confirm inactive | CHO Ca counter inactive
O=C(CSc1ncnc2c1cnn2CCc1ccccc1)Nc1cccc(C(F)(F)F)c1	OX1R antag-2 61 | OX1R Ca confirm inactive | CHO Ca counter inactive
N#CCc1ccc(NC(=O)c2ccc(S(=O)(=O)N3CCCC3)cc2)cc1	none
CN1CCN(C(=O)C2=NOC3(C2)C(=O)Nc2ccccc23)CC1 (centres undefined)	none (no result: CHO parental Ca, OX1R antag-1, OX1R antag-2, GPR7 antag)
CC(=O)Nc1ccc(O)c(-c2nc3ccccc3s2)c1	none
CN(C(=O)c1cn(C)c2ccccc12)c1ccc(Oc2cccnc2)cc1	none (no result: CHO parental Ca, OX1R antag-1, OX1R antag-2, GPR7 antag)
c1ccc(Cn2nnnc2C(c2cccs2)N2CCCCCC2)cc1 (centres undefined)	none | OX1R Ca confirm inactive | CHO Ca counter inactive
COc1ccccc1CCNC(=O)Cn1ccc2cc(S(=O)(=O)N3CCC(C)CC3)ccc21	none
O=C(NCc1ccccc1)c1ccc(NC(=O)c2ccccc2F)cc1	none
CC(=O)Nc1ccc(/C(C)=N/Nc2nc(Nc3cccc4ccccc34)nc(N3CCOCC3)n2)cc1	OX1R antag-2 40 | OX1R Ca confirm inactive | CHO Ca counter inactive
